# T cruzi repl: inhibitors of intracellular T. cruzi growth, primary screen, luminescence, NIH3T3 host cells. AID 1885, 2009. 300,000 tested, 1.4% active. T. cruzi beta-gal in NIH3T3, 90 h. inhibition, % (no concentration beside the values);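 active = mean inhibition across valid replicates above about 55%, limit read from the data; inconclusive = mean below that limit but half or more replicates reach it; inactive = mean below it, under half of replicates reach it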;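 also: signal also drops with host cell toxicity which is not excluded here; 0% = plate median of DMSO wells and 100% = zero luminescence signal; higher percent means less beta-gal luminescence so fewer parasites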
#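 compound dosing = single 50 nL compound addition per well in DMSO | material = NIH/3T3 host cells with β-galactosidase reporter T. cruzi | input = 5,000 host fibroblasts per well | timing = ≥90 h infection period, 3 h prior cell attachment | read-out basis = percent inhibition of parasite-derived β-gal signal | detection = GalScreen β-gal luminescence, detergent lysis, 60 min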
# A1 inh: caspase 3/7 activation in MEF A1-2A-BIM cells, primary screen, A1 inhibitor project, cell-based, luminescence, HTS. Caspase-Glo 3/7 luminescence, 3 h; percent of clofoctol response, vehicle zero. caspase activation, % (concentration not given with the values). 330,000 tested, 0.066% active;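 active = over half of replicate activation scores above 10%, or exactly half above 10 with the replicate mean above 10; inconclusive = replicate mean below 10 yet half the replicates above 10; inactive = over half of replicates below 10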
# CSC inhib: cancer stem cell viability inhibitors, primary screen, luminescence. AID 2717, 2010. cancer stem cell-like cells viability. inhibition, % at 7.5 µM. 300,000 tested, 1.1% active; in the data active = inhibition above about 75%; inconclusive = no clear call, values can overlap the other calls; tested in HMLE shEcad cells
# Beta apoptosis: inhibitors of cytokine-induced beta cell apoptosis, primary screen, luminescence | INS-1E cytokine-induced death, ATP luminescence, 48 h; percent of positive-control rescue, neutral wells zero | 300,000 tested, 0.8% active | protection from apoptosis, % (concentration not given with the values);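 active = Every replicate reaches about 75%, or at least half do and their mean reaches it too, limit read from the data; inconclusive = At least half of replicates reach the limit but their mean does not; inactive = Under half of replicates reach the limit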;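 also: 0% = cytokine-treated negative control wells and 100% = positive control rescue; higher means more ATP so stronger rescue from cytokine killing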
# Calb FLC: C. albicans growth inhibition with fluconazole, primary screen, CaCi-2 strain, Alamar Blue fluorescence. growth inhibition, % (concentration not given with the values). C. albicans CaCi-2 + fluconazole, 48 h. 300,000 tested, 0.57% active;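 active = growth inhibition above about 58% in most replicates, limit read from the data, passing the limit was not always enough; inconclusive = exactly half the replicates above a set limit; inactive = most replicates below a set limit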;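 also: all wells also contain fluconazole at 8 µg/ml as a sub-toxic cotreatment; 0% = median of DMSO wells and 100% = median of geldanamycin control wells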
# H9c2 TAG inh: inhibitors of triacylglycerol accumulation, primary screen, cell-based, uHTS, fluorescence, H9c2; 230,000 tested, 0.66% active; inhibition, % at 12.5 µM; H9c2 cells, Nile Red lipid (TAG) fluorescence; cells loaded with 200 µM oleic acid; AID 651582, 2012;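 active = pattern-corrected inhibition of lipid staining of at least 50% with the nuclear-stain viability signal not falling by more than 50%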;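 also: 0% = DMSO wells and 100% = triacsin C control wells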
# Starred values were filed as active, the others as inactive; ? = inconclusive; . = no result given. In the library only some 3.1% were active in any assay of this set; here they are far more common.
SMILES,T cruzi repl,A1 inh,CSC inhib,Beta apoptosis,Calb FLC,H9c2 TAG inh
COc1ccc(Cn2c(O)c(/C=N/NC(=O)c3ccncc3)c(=O)[nH]c2=O)cc1,-32,-1,-14,-1,2,11
Cc1[nH]c2ccc(OC(F)(F)F)cc2c1CCNCc1ccc(Cl)cc1,40,2,104*,21,25,.
Cn1c(O)c(Cc2ccc(OCc3ccccc3)cc2)c(=O)n(C)c1=O,6,0,-2,4,10,.
COC(=O)C1=C(c2ccc(OCc3ccccc3)cc2)C[C@@H]2CC[C@H]1N2C(=O)NC1CCN(Cc2ccccc2)CC1,.,0,48,78*,.,30
COC(=O)C1=C(c2ccc(F)cc2F)C[C@@H]2CC[C@H]1N2C(=O)N1CCC(O)CC1,.,3,4,6,.,-6
CCCCCn1c(=O)c(C(=O)Nc2nc3ccccc3[nH]2)c(O)c2ccccc21,-33,1,8,80*,5,11
CCCCC1(CCCC)C(=O)NC(=Nc2cccc(C)c2)NC1=O,-5,0,32,6,-1,-13
C[n+]1c(-c2ccccc2)cc(-c2ccc(O)cc2)cc1-c1ccccc1,43,1,3,-6,-15,-4
COC(=O)C(Cc1ccc(N(CCCl)CCCl)cc1)N=Cc1ccccc1O (configuration not stated),44,0,83*,106*,7,.
CCC1C=CC=CC[C@H](C)[C@@H](O)[C@](C)(O)C(=O)[C@@H](C)[C@H](O)[C@@H](C)C(=O)[C@H](C)[C@@H](O)[C@H](C)C=CC(=O)OC2[C@@H](C)C(CC1)OC1(CC[C@@H](C)C(C[C@H](C)O)O1)[C@@H]2C (some centres not stated),.,-1,99*,104*,.,.
C[C@H]1CCC/C=C/[C@@H]2C[C@H](O)C[C@H]2[C@H](O)/C=C/C(=O)O1,.,2,100*,117*,.,126
CN(C)CC#CCC(O)(c1ccccc1)C1CCCC1 (configuration not stated),67*,1,1,-4,-2,.
COC(=O)C1=C(c2ccc(OC(F)(F)F)cc2)C[C@@H]2CC[C@H]1N2C(=O)NCCc1ccccc1,.,1,16,8,.,-16
O=S(=O)(c1ccc(Cl)cc1)N1CCCCC1c1cccnc1 (configuration not stated),71*,0,-3,-4,15,-7
CS(=O)(=O)c1ccc(C2=C(CNC(=O)c3cccs3)[C@H]3CC[C@@H](C2)N3CCOc2ccccc2)cc1,.,.,.,.,.,17
COC12C(COC(N)=O)C3=C(C(=O)C(C)=C(N)C3=O)N1CC1C2N1C (configuration not stated),58*,0,-3,-3,46,.
COC(=O)C1=C(c2ccc(OC)c(OC)c2)C[C@@H]2CC[C@H]1N2C(=O)NCc1ccco1,.,-1,1,-10,.,-12
COc1ccc(NS(=O)(=O)c2ccc(OCC(=O)N3CCN(C)CC3)cc2)cc1Cl,58*,0,3,-4,-11,-1
CN(Cc1c[nH]c2ccccc12)C1CCCCC1,82*,1,-14,102*,-20,87
COC(=O)C1=C(c2ccc(F)cc2OCc2ccccc2)C[C@@H]2CC[C@H]1N2C(=O)NCCc1ccc(F)cc1,.,-1,19,8,.,-8
Cc1ccc(S(=O)(=O)N2CCN(C(=O)COC(=O)Cc3ccccc3)CC2)c(C)c1,-15,0,-10,-3,10,4
COc1cc(/C=C(/C)[N+](=O)[O-])ccc1OCc1ccccc1Cl,61*,?,78*,92*,.,.
CCn1c(NN=O)nc2ccccc21,?,0,52,99*,80*,43
CN1CCN(C(=O)COc2ccc(S(=O)(=O)N(C)Cc3ccccc3)cc2)CC1,61*,0,4,0,-30,.
c1ccc2c(CN3CCCCCCC3)c[nH]c2c1,70*,1,7,104*,-4,.
SMILES,T cruzi repl,A1 inh,CSC inhib,Beta apoptosis,Calb FLC,H9c2 TAG inh
C[C@@H]1C[C@H]2OC(=O)C3(CO3)[C@H]2[C@H](O)[C@]2(C)C(=O)C3OC3[C@@H]12 (some centres not stated),-41,1,58,-8,16,.
COC(=O)C1=C(c2cccc(C#N)c2)C[C@@H]2CC[C@H]1N2C(=O)NCc1ccco1,.,0,-5,-4,.,-4
O=c1c2ccccc2nc(-c2cccs2)n1-c1ccccc1,1,1,2,0,-6,3
N#Cc1ccc(CN2Cc3ccccc3-n3nncc3C2)cc1,.,.,.,.,.,11
NC(N)=N/N=C/c1cn(-c2ccccc2)nc1-c1cccs1,46,0,-14,105*,8,124*
COc1ccc(Cn2c(O)c(/C=N/NC(=O)c3ccccc3)c(=O)[nH]c2=O)cc1,-40,-1,-5,-8,81*,8
CCn1cc(C(=O)c2ccccc2)c2ccccc21,12,0,.,-6,97*,.
Cc1cc(-c2ccccc2)cc(-c2ccccc2)[n+]1CCc1ccccc1,59*,-1,16,133*,97*,17
CC(C)COC(=O)c1ccccc1C(=O)OCC(C)C,-2,0,-1,-8,-2,.
CCC(=O)N1CC(=O)Nc2ccc(F)cc2C1c1ccc(F)cc1 (configuration not stated),-3,-1,-11,-11,-13,.
Cc1nc2cc([N+](=O)[O-])ccc2c(=O)n1-c1ccccc1[N+](=O)[O-],59*,0,.,4,6,-24
N#CC1=C(N)Oc2cc(O)ccc2C1c1ccc2c(c1)OCO2 (configuration not stated),8,1,-8,3,2,.
CC(=O)c1cccc(OCC(=O)N2CCN(CC(=O)Nc3cccc(F)c3)CC2)c1,.,0,.,-6,.,3
C[C@@H]1O[C@@H](O[C@@H]2C=C3CC[C@@H]4C(CC[C@]5(C)[C@@H](c6ccc(=O)oc6)CC[C@]45O)[C@@]3(C)CC2)[C@H](O)[C@H](O)[C@H]1O (some centres not stated),.,0,107*,-3,.,8
CC(C)c1ccc(N2C(=O)NC(=O)/C(=C\C=C\c3ccco3)C2=O)cc1,-6,1,99*,-18,-1,.
Cc1cccc(N=C2c3cc([N+](=O)[O-])ccc3-c3c2cc([N+](=O)[O-])cc3[N+](=O)[O-])c1,.,.,.,.,.,62*
